Reference: ChEMBL document CHEMBL1799966, “Synthesis and anticancer activity of oxindole derived imidazo[1,5-a]pyrazines” (Eur J Med Chem, 2011)

What was measured:
Assay type in all cases: functional
[1] = test system: A549; experiment: Induction of cell cycle arrest in human A549 cells assessed as accumulation at sub G1 phase at 6.5 uM after 24 hrs by propidium iodide staining-based FACS analysis (reference value: 1.02 %)
Summary of the method: (§1)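 A549 cells (1 × 10^6) in six-well plates received 6.5 µM (final) for 24 h or 48 h. Floating and adherent cells were fixed in 70% ethanol, washed in PBS, then stained for 20 min with 50 µg/mL propidium iodide in hypotonic citrate/Triton X-100 buffer with DNase-free RNase A. Cells were analysed by FACS.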

[2] = test system: A549; experiment: Induction of cell cycle arrest in human A549 cells assessed as accumulation at sub G1 phase at 6.5 uM after 48 hrs by propidium iodide staining-based FACS analysis (reference value: 1.02 %); summary of the method: as §1
[3] = test system: A549; experiment: Induction of cell cycle arrest in human A549 cells assessed as accumulation at G0/G1 phase at 6.5 uM after 48 hrs by propidium iodide staining-based FACS analysis (reference value: 56.26 %); summary of the method: as §1
[4] = test system: A549; experiment: Induction of cell cycle arrest in human A549 cells assessed as accumulation at G2/M phase at 6.5 uM after 48 hrs by propidium iodide staining-based FACS analysis (reference value: 20.92 %); summary of the method: as §1
[5] = test system: A549; experiment: Induction of apoptosis in human A549 cells assessed as pre-necrotic cells at 6.5 uM after 24 hrs using Annexin V-FITC and PI staining by flow cytometry (reference value: 0.5 %)
[6] = test system: A549; experiment: Induction of apoptosis in human A549 cells assessed as pre-necrotic cells at 6.5 uM after 48 hrs using Annexin V-FITC and PI staining by flow cytometry (reference value: 0.5 %)
[7] = test system: SR; experiment: Cytotoxicity against human SR cells
Summary of the method: (§2)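 NCI 60-cell-line panel protocol. Primary screen used a single 10^-5 M concentration with 48 h incubation, and percent growth was read against untreated cells by sulforhodamine B protein staining. The five-dose follow-up used a DMSO solution at five 10-fold dilutions from 10^-4 to 10^-8 M.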

[8] = test system: NCI-H226; experiment: Cytotoxicity against human NCI-H226 cells
Summary of the method: (§3)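 NCI 60-cell panel second-stage testing by NCI standard procedures. Compound was dissolved in DMSO and tested at five 10-fold dilutions: 10^-4, 10^-5, 10^-6, 10^-7 and 10^-8 M.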

[9] = test system: NCI-H460; experiment: Cytotoxicity against human NCI-H460 cells; summary of the method: as §3
[10] = test system: COLO 205; experiment: Cytotoxicity against human COLO205 cells; summary of the method: as §3
[11] = test system: HCT-116; experiment: Cytotoxicity against human HCT116 cells; summary of the method: as §3
[12] = test system: KM12; experiment: Cytotoxicity against human KM12 cells; summary of the method: as §3
[13] = test system: SW-620; experiment: Cytotoxicity against human SW620 cells; summary of the method: as §2
[14] = test system: SF-268; experiment: Cytotoxicity against human SF268 cells; summary of the method: as §3
[15] = test system: SF-295; experiment: Cytotoxicity against human SF295 cells; summary of the method: as §3
[16] = test system: M14; experiment: Cytotoxicity against human M14 cells; summary of the method: as §3
[17] = test system: SK-MEL-28; experiment: Cytotoxicity against human SK-MEL-28 cells; summary of the method: as §2
[18] = test system: LOX IMVI; experiment: Cytotoxicity against human LOXIMVI cells; summary of the method: as §3
[19] = test system: UACC-257; experiment: Cytotoxicity against human UACC257 cells; summary of the method: as §2
[20] = test system: UACC-62; experiment: Cytotoxicity against human UACC62 cells; summary of the method: as §2
[21] = test system: MDA-MB-435; experiment: Cytotoxicity against human MDA-MB-435 cells; summary of the method: as §3
[22] = test system: IGROV-1; experiment: Cytotoxicity against human IGROV1 cells; summary of the method: as §3
[23] = test system: OVCAR-3; experiment: Cytotoxicity against human OVCAR3 cells; summary of the method: as §3
[24] = test system: OVCAR-4; experiment: Cytotoxicity against human OVCAR4 cells; summary of the method: as §3
[25] = test system: OVCAR-5; experiment: Cytotoxicity against human OVCAR5 cells; summary of the method: as §3
[26] = test system: NCI/ADR-RES; experiment: Cytotoxicity against human NCI/ADR-RES cells; summary of the method: as §3
[27] = test system: SK-OV-3; experiment: Cytotoxicity against human SKOV3 cells; summary of the method: as §2
[28] = test system: 786-0; experiment: Cytotoxicity against human 786-0 cells; summary of the method: as §3
[29] = test system: A498; experiment: Cytotoxicity against human A498 cells; summary of the method: as §3
[30] = test system: TK-10; experiment: Cytotoxicity against human TK10 cells; summary of the method: as §2
[31] = test system: UO-31; experiment: Cytotoxicity against human UO31 cells; summary of the method: as §2
[32] = test system: MDA-MB-231; experiment: Cytotoxicity against human MDA-MB-231 cells; summary of the method: as §3
[33] = test system: T47D; experiment: Cytotoxicity against human T47D cells; summary of the method: as §2
[34] = test system: MDA-MB-468; experiment: Cytotoxicity against human MDA-MB-468 cells; summary of the method: as §3
[35] = test system: SNB-75; experiment: Anticancer activity against human SNB75 cells assessed as mean cell growth at 10^-5 M after 48 hrs by SRB assay
Summary of the method: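 NCI-60 primary screen run to the US NCI protocol. Compound added at a single concentration of 10^-5 M and cultures incubated 48 h. The end point was sulforhodamine B (SRB) protein staining, reported as percent growth of treated cells relative to untreated control cells.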

`O=C1Nc2ccccc2/C1=C\c1nc(-c2ccccc2F)n2ccccc12` was tested, and the Activity [1] was 1.19%, the Activity [2] was 6.56% and the Activity [3] was 75.85%. The Activity [4] was 10.12%, the Activity [5] was 0.1% and the Activity [6] was 0.9%. It also gave a GI50 [7] of 11 µM, a GI50 [8] of 4.78 µM and a GI50 [9] of 2.17 µM. It also gave a GI50 [10] of 4.08 µM, a GI50 [11] of 1.97 µM and a GI50 [12] of 3.49 µM. For the same compound, the GI50 [13] was 3.97 µM, the GI50 [14] was 4.65 µM and the GI50 [15] was 3.65 µM. The GI50 [16] was 5.65 µM, the GI50 [17] was 3.71 µM and the GI50 [18] was 4.15 µM. For the same compound, the GI50 [19] was 5.2 µM, the GI50 [20] was 6.32 µM and the GI50 [21] was 3.95 µM. It also gave a GI50 [22] of 2.04 µM, a GI50 [23] of 1.9 µM and a GI50 [24] of 1.81 µM. It also gave a GI50 [25] of 1.8 µM, a GI50 [26] of 3.36 µM and a GI50 [27] of 3.46 µM. The GI50 [28] was 3.44 µM, the GI50 [29] was 2.81 µM and the GI50 [30] was 4.05 µM. It also gave a GI50 [31] of 2.12 µM, a GI50 [32] of 2.27 µM and a GI50 [33] of 2.36 µM. For the same compound, the GI50 [34] was 1.54 µM and the Activity [35] was 18.49%.
